Assay results from publication PMC5808564 (ChemMedChem, 2017).
Values joined by “and” are separate entries in the source; they are usually repeats but may differ in a detail not shown here. Equal entries are not always repeated. Where two headings read alike, the source gives them in different places.

Key:
[1] = target: recombinant T. brucei hexokinase 1 (rTbHK1) (Trypanosoma brucei, UniProt Q38C42); assay: biochemical; format: biochemical
[2] = test system: T. brucei bloodstream form (BSF) parasites (cell line 90-13, a 427 strain); assay: microbe, parasite or virus in culture; format: cell-based, Trypanosoma brucei; details: for % T. brucei BSF growth inhibition (10 μM): 10 μM compound; for % T. brucei BSF growth inhibition (10 μM) / inhibition at 10 µM: BLD = below level of detection; for T. brucei BSF potency (LD50 ± SEM): 3-day growth, n ≥ 3; for inhibition at 10 µM: Trypanosoma brucei, A-427, read-out: % T. brucei BSF growth inhibition (10 μM), 10 μM compound
IMR-90 human cells = assay: Human cell line toxicity testing; format: cell-based
[3] = target: T1, human HK 4 (human glucokinase, hGlk) (Homo sapiens, UniProt P35557); assay: Specificity assay against human glucokinase; format: biochemical; details: for % hGlk inhibition (10 μM): 10 μM compound, BLD = below level of detection; for inhibition at 10 µM: read-out: % hGlk inhibition (10 μM)
T1 sequence (P35557 1-465): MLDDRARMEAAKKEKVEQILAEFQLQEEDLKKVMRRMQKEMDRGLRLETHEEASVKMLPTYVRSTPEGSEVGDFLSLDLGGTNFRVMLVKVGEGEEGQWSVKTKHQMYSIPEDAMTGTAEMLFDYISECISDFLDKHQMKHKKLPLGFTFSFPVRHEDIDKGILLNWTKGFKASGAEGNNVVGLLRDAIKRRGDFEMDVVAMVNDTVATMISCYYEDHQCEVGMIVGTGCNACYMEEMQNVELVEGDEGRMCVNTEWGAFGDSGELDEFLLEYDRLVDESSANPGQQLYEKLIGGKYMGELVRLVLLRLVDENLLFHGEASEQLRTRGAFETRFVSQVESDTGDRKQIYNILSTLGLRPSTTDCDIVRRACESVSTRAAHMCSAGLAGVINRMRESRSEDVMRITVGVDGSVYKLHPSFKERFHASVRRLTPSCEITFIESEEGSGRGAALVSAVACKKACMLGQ
Procedure, shortened: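 Uses human hexokinase 4 (glucokinase; GenBank BC001890). Activity is read through a coupled reaction in which glucose-6-phosphate dehydrogenase converts the glucose-6-phosphate formed to 6-phosphogluconate. The coincident NADPH formation is followed at 340 nm.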

[4] = read-out: rTbHK1 potency (IC50 ± SEM), average of n ≥ 3 experiments
[5] = read-out: IMR90 toxicity (EC50), IMR-90 cells, 44-46 h
[6] = Homo sapiens, IMR-90, read-out: IMR90 toxicity (EC50)

4-methoxybenzamidochlorobenzoic acid [Compound 1]
IC50 [1, 4]: 9100 nM
activity on whole T. brucei BSF parasites (in words) [2]: no appreciable activity
EC50 (IMR-90 human cells; [5]): > 25 µM
aqueous solubility (PBS buffer, pH 7.4): > 274.3 μM

CC(C)(C)c1ccc(C(=O)Nc2cc(Cl)c(-n3cccc3)cc2C(=O)O)cc1 [Compound 4aa]
IC50 [1, 4]: 3000 ± 200 nM
% T. brucei BSF growth inhibition (10 μM) [2]: 73.6 ± 1.0%
T. brucei BSF potency (LD50 ± SEM) [2]: 6.9 ± 2.1 µM
% hGlk inhibition (10 μM) [3]: 15.8 ± 3.0%
EC50 (IMR-90 human cells; [5]): > 25 µM

CC(C)(C)c1ccc(C(=O)Nc2cc(Cl)c(-c3ccc[nH]3)cc2C(=O)O)cc1 [Compound 4bb]
IC50 [1]: 500 ± 50 nM
inhibition at 10 µM [2]: 57 ± 7.1%
inhibition at 10 µM [3]: 6.1 ± 0.1%
EC50 (IMR-90 human cells; [6]): > 25 µM

Cc1cc(C(=O)O)c(NC(=O)c2ccc(C(C)(C)C)cc2)cc1Cl [Compound 4c, 2-(4-tert-Butylbenzamido)-4-chloro-5-methylbenzoic acid]
IC50 [1]: 2700 ± 180 nM
inhibition at 10 µM [2]: 97.5 ± 0.6%
inhibition at 10 µM [3]: 12.5 ± 4.8%
EC50 (IMR-90 human cells; [6]): > 25 µM

CC(C)(C)c1ccc(C(=O)Nc2cc(Cl)c(-n3cccn3)cc2C(=O)O)cc1 [Compound 4cc]
IC50 [1, 4]: 2800 ± 200 nM
% T. brucei BSF growth inhibition (10 μM) [2]: 22.5 ± 12.3%
T. brucei BSF potency (LD50 ± SEM) [2]: > 10.0 µM
% hGlk inhibition (10 μM) [3]: 8.7 ± 4.4%
EC50 (IMR-90 human cells; [5]): > 25 µM

CCc1cc(C(=O)O)c(NC(=O)c2ccc(C(C)(C)C)cc2)cc1Cl [Compound 4d, 2-(4-tert-Butylbenzamido)-4-chloro-5-ethylbenzoic acid]
IC50 [1]: 7400 ± 150 nM
% T. brucei BSF growth inhibition (10 μM) [2]: BLD
inhibition at 10 µM [3]: 0.7 ± 1.4%
EC50 (IMR-90 human cells; [6]): > 25 µM

CC(C)(C)c1ccc(C(=O)Nc2cc(Cl)c(-n3ccnc3)cc2C(=O)O)cc1 [Compound 4dd]
IC50 [1, 4]: > 10000 nM
% T. brucei BSF growth inhibition (10 μM) [2]: 16.4 ± 13.3%
% hGlk inhibition (10 μM) [3]: 1.7 ± 3.2%
EC50 (IMR-90 human cells; [5]): > 25 µM

CC(C)(C)c1ccc(C(=O)Nc2cc(Cl)c(C3CC3)cc2C(=O)O)cc1 [Compound 4e]
IC50 [1, 4]: 6700 ± 380 nM
% T. brucei BSF growth inhibition (10 μM) [2]: 43.4 ± 16.8%
% hGlk inhibition (10 μM) [3]: BLD
EC50 (IMR-90 human cells; [5]): > 25 µM

CC(C)(C)c1ccc(C(=O)Nc2cc(Cl)c(-c3nnn[nH]3)cc2C(=O)O)cc1 [Compound 4ee]
IC50 [1]: 140 ± 2 nM
% T. brucei BSF growth inhibition (10 μM) [2]: BLD
inhibition at 10 µM [3]: 1.6 ± 0.5%
EC50 (IMR-90 human cells; [6]): > 25 µM

Cn1nnc(-c2cc(C(=O)O)c(NC(=O)c3ccc(C(C)(C)C)cc3)cc2Cl)n1 [Compound 4ff]
rTbHK1 enzymatic potency (in words) [1]: lacked enzymatic potency
IC50 [1, 4]: > 10000 nM
activity on whole T. brucei BSF parasites (in words) [2]: failed to inhibit BSF parasite growth
% T. brucei BSF growth inhibition (10 μM) [2]: BLD
% hGlk inhibition (10 μM) [3]: 14.0 ± 4.1%
EC50 (IMR-90 human cells; [5]): > 25 µM

Cc1ccc(-c2cc(C(=O)O)c(NC(=O)c3ccc(C(C)(C)C)cc3)cc2Cl)cc1 [Compound 4g]
IC50 [1, 4]: 2780 ± 30 nM
% T. brucei BSF growth inhibition (10 μM) [2]: 81.4 ± 5.6%
T. brucei BSF potency (LD50 ± SEM) [2]: 3.2 ± 1.6 µM
% hGlk inhibition (10 μM) [3]: 15.7 ± 3.0%
EC50 (IMR-90 human cells; [5]): > 25 µM

Cc1ccccc1-c1cc(C(=O)O)c(NC(=O)c2ccc(C(C)(C)C)cc2)cc1Cl [Compound 4h]
% T. brucei BSF growth inhibition (10 μM) [2]: 65.2 ± 0.2%
% hGlk inhibition (10 μM) [3]: 16.6 ± 2.3%
EC50 (IMR-90 human cells; [5]): > 25 µM

COc1ccc(-c2cc(C(=O)O)c(NC(=O)c3ccc(C(C)(C)C)cc3)cc2Cl)cc1 [Compound 4i]
IC50 [1, 4]: 1720 ± 90 nM
% T. brucei BSF growth inhibition (10 μM) [2]: 82.5 ± 7.1%
T. brucei BSF potency (LD50 ± SEM) [2]: 3.1 ± 0.2 µM
% hGlk inhibition (10 μM) [3]: 22.2 ± 1.6%
EC50 (IMR-90 human cells; [5]): > 25 µM

COc1cccc(-c2cc(C(=O)O)c(NC(=O)c3ccc(C(C)(C)C)cc3)cc2Cl)c1 [Compound 4j]
IC50 [1, 4]: 880 ± 10 nM
% T. brucei BSF growth inhibition (10 μM) [2]: 92.2 ± 2.9%
T. brucei BSF potency (LD50 ± SEM) [2]: 1.5 µM and 1.5 ± 0.3 µM
% hGlk inhibition (10 μM) [3]: 13.8 ± 1.9%
EC50 (IMR-90 human cells; [5]): > 25 µM

COc1ccccc1-c1cc(C(=O)O)c(NC(=O)c2ccc(C(C)(C)C)cc2)cc1Cl [Compound 4k]
IC50 [1, 4]: 4600 ± 320 nM
% T. brucei BSF growth inhibition (10 μM) [2]: 90.7 ± 0.9%
T. brucei BSF potency (LD50 ± SEM) [2]: 2.0 ± 0.2 µM
% hGlk inhibition (10 μM) [3]: 18.8 ± 2.4%
EC50 (IMR-90 human cells; [5]): > 25 µM
